MrgX1 PAM: allosterically activates human MrgX1 receptor signaling; MrgX1-HEK293, Fluo-4 calcium flux, FDSS; stronger effect = higher value; B-score at 10 µM; hit rate 0.63% among 310,000;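 active = plate-corrected calcium response at least 3 library SD above typical, normal starting fluorescence, not activating the receptor alone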;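 also: compound read alongside a low EC10 to EC30 dose of BAM8-22 agonist; peak minus trough fluorescence over baseline measured at the second addition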
Target sequence (Q96LB2 whole entry, looked up): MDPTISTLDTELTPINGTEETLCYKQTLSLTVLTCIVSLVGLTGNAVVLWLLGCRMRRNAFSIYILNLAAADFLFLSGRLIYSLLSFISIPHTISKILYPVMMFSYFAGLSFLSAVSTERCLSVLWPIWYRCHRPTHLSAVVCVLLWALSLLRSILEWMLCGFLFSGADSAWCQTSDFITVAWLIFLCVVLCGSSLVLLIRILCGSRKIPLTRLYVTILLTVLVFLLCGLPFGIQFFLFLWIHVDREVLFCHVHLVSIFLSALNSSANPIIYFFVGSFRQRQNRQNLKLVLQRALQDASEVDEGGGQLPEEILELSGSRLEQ
RGS4 pot: RGS4 potentiation or activation. HEK293 M3R/inducible RGS4, carbachol calcium flux Fluo4; stronger effect = lower value. B-score at 10 µM. hit rate 0.92% among 310,000;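 active = B-score of the integrated calcium signal more than 4 SD below the library mean, with starting fluorescence not abnormally high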;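 also: negative B-score means reduced calcium response which marks RGS4 activation or potentiation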
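Also added: carbachol at ECmax as muscarinic agonist stimulus; Assay system: HEK293 cells with stable M3R and inducible RGS4; Timing: overnight RGS4 induction, 30 min dye load 37 °C, 20 min compound RT; Measured by: Fluo4-AM (2 µM) calcium-flux fluorescence, kinetic read.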
MrgX1 ag: activates human MrgX1 receptor signaling | MrgX1-HEK293 cells, Fluo-4 calcium fluorescence, agonist mode; stronger effect = higher value | B-score at 10 µM | Q96LB2 | hit rate 0.44% among 310,000;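 active = calcium response B-score plate-corrected fluorescence ratio at least 3 library SD, with starting fluorescence B-score inside 5 SD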
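Material – MrgX1-expressing HEK293 cells · Input – 15,000 cells seeded per well · Dosing – compound as first of three additions · Times – overnight seeding, then 1 h dark dye loading · Measured by – kinetic Fluo-4 NW fluorescence of intracellular calcium · Read-out – B-scored fluorescence response ratio · Benchmarks – positive and negative control wells on each plate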
MrgX1 antag: antagonists of human MrgX1 receptor | MRGX1-HEK293 calcium flux, Fluo-4, BAM8-22 antagonism; stronger effect = lower value | Q96LB2 | B-score at 10 µM | hit rate 1.3% among 310,000;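 active = calcium-response B-score plate-corrected more than 3 library SD below zero, starting fluorescence within 5 deviations, no agonist response on first addition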;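 also: peak minus trough fluorescence over baseline after final BAM8-22 challenge near maximal dose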
RGS4 block: human RGS4 inhibition | P49798 | HEK293 M3R/RGS4 inducible, Fluo-4 calcium flux; stronger effect = higher value; triggered by carbachol at its EC20 | B-score at 10 µM | hit rate 0.45% among 310,000;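 active = B-score, a plate-corrected calcium signal, over three deviations above library mean, with baseline fluorescence within five deviations of library mean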;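 also: RGS4 expression induced by doxycycline in cells with stable M3 receptor; B-score is computed from the integrated fluorescence ratio over baseline after carbachol; higher B-score means a larger calcium signal and so more RGS4 inhibition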
Target sequence (P49798 whole entry, looked up): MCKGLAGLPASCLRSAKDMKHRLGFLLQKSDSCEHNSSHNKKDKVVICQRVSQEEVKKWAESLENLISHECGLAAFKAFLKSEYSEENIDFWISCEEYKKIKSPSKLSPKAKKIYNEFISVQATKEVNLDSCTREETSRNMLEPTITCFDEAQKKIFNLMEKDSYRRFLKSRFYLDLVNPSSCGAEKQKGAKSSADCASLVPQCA
* = called active by the depositor; i = inactive; . = no result shown. Shown are actives, neighbours in structure and some others; about 3.5% of the full set was active somewhere.

SMILES | MrgX1 PAM | RGS4 pot | MrgX1 ag | MrgX1 antag | RGS4 block
CCc1noc(C)c1C(=O)N1CCCC(CCC(=O)NCc2cccc(OC)c2)C1 (stereo not drawn) | i | i | i | -6.47* | i
CC(C)(C)c1ccc(-n2ncc3c2CCCC3NC(=O)c2ccncc2)cc1 (stereo not drawn) | i | -8.89* | i | i | i
Cn1cc(/C=C/C(=O)c2ccccc2)c2ccccc21 | i | i | i | i | i
O=C1NC(=S)/C(=C\c2ccc(-c3ccccc3Cl)o2)S1 | i | -7.39* | i | i | i
O=[N+]([O-])c1cc([N+](=O)[O-])c2n[nH]c(-c3ccccc3)c2c1 | i | i | i | i | i
CSC1=C(C#N)C(c2ccccc2Cl)C2=C(N1)c1ccccc1C2=O (stereo not drawn) | i | i | 32.4* | i | i
CCOC(=O)C1(CCc2ccccc2)CCN(C(=O)CCn2cncn2)CC1 | i | i | i | i | i
CCCCn1nnnc1SCC(=O)NNC(=O)C1CCCCC1 | i | i | i | -5.13* | i
CSc1nc2cc(C)nn2c(-c2ccccc2)c1C#N | i | i | i | i | i
Cc1ccc(/C(=N\O)c2oc3c(C)c4oc(=O)cc(C)c4cc3c2C)cc1 | 10.2* | -8.08* | i | i | i
CC(C)CSC1=NSC2=NC(=O)/C(=C\c3ccccc3)C(=N)N12 | i | i | 27.4* | i | i
CC(C)c1ccc2nc(SCC(=O)NCC3CCCO3)c(C#N)cc2c1 (stereo not drawn) | i | i | i | i | i
COc1ccccc1-c1nc2c(c(SCC(=O)N3CCCCC3)n1)Cc1c(CO)cnc(C)c1O2 | i | -8.1* | i | i | i
O=C(CSc1nc2ccccc2c(=O)n1-c1ccc(OC(F)F)cc1)NCc1cccs1 | i | i | i | i | i
Cc1ccccc1NC(=O)CCc1nnc2ccc(N3CCC4(CC3)OCCO4)nn12 | i | i | i | i | i
Cn1c2ccc(F)cc2c2nnc(SCCN3CCCCC3)nc21 | . | i | . | . | i
CCc1ccc(NC(=O)CC2C(=O)N(c3ccc(C)cc3)C(=O)N2CCc2ccncc2)cc1 (stereo not drawn) | i | i | i | i | i
Cc1nn(-c2ccccc2)c2c1C1(C(=O)N(C(C)C)c3ccccc31)C(C#N)=C(N)O2 (stereo not drawn) | i | i | i | i | i
COc1ccccc1NC1=C(Cl)C(=O)N(c2ccccc2)C1=O | 10.9* | i | i | i | i
CC1(C)CC(=O)C2=C(C1)OC1=C(C(=O)CC(C)(C)C1)C2c1cc([N+](=O)[O-])cc([N+](=O)[O-])c1O | i | i | i | i | i
Nc1nnc(SCC(=O)NN2C(=O)NC3(CCCCC3)C2=O)s1 | i | i | i | i | i
CN1CCC(=C2c3ccccc3C=Cc3ccccc32)CC1 | i | i | i | i | i
Cc1c(NC(=O)CSc2nnc(-c3cccc(Cl)c3)o2)c(=O)n(-c2ccccc2)n1C | i | i | i | i | i
NC(N)=N/N=C/c1ccc2cccc(OCc3ccccc3)c2n1 | i | i | i | -5.3* | i
NC(=O)c1cnn2c(C(F)(F)F)cc(-c3ccccc3)nc12 | i | i | i | i | i
SMILES | MrgX1 PAM | RGS4 pot | MrgX1 ag | MrgX1 antag | RGS4 block
CCOC(=O)c1ccc(-c2csc(NC(=O)CN3CCC(C)CC3)n2)cc1 | i | i | i | i | i
CCCCC(=O)NC(=S)NNC(=O)CCc1ccccc1 | i | i | 49.2* | i | i
O=C(O)CCC1c2cc3c4cc2OC2Oc5cc6c(cc51)C(CCC(=O)O)c1cc5c7cc1OC(O6)c1cc6cc(c1)Oc1cc(cc(C(=O)O)c1)Oc1cc8cc(c1)C(Oc1cc(c(cc1C5CCC(=O)O)C3CCC(=O)O)OC(O4)c1cc(cc(c1)Oc1cc(cc(C(=O)O)c1)O8)Oc1cc(cc(C(=O)O)c1)Oc1cc(cc2c1)Oc1cc(cc(C(=O)O)c1)O6)O7 (stereo not drawn) | i | i | 29.3* | i | i
CCCCCC(=O)NNC(=O)c1c(O)c2ccccc2n(CC)c1=O | i | i | i | i | i
N#C/C(=C/c1ccc(F)cc1)C(N)=S | i | i | 28* | i | i
CN1CCN(/N=C/c2ccc(N(c3ccccc3)c3ccccc3)cc2)CC1 | i | -7.85* | i | i | i
CC(Oc1ccc2c3c(c(=O)oc2c1)CCC3)C(=O)NCCCn1ccnc1 (stereo not drawn) | i | i | i | i | i
CCCc1cc(=O)oc2cc(OC(=O)CN3C(=O)NC4(CCCC4)C3=O)ccc12 | i | i | i | -8.61* | i
COC(=O)c1ccc(OC(=O)c2ccco2)cc1 | i | i | i | i | i
COc1ccc(CN(C)C(=O)c2cc(-c3ccccc3)nc3ccc(C)cc23)c(OC)c1OC | i | -7.22* | i | i | i
CCCCn1c(=O)c2ccccc2n2c(=S)[nH]nc12 | i | i | i | -5.43* | i
O=[N+]([O-])c1ccc(NC(=S)NCCc2ccc(Cl)cc2)cc1 | i | i | i | -5.97* | i
COc1ccc(C2=NN(C(=O)C(O)c3ccccc3)C(O)(C(F)(F)F)C2)cc1 (stereo not drawn) | i | i | 29.4* | i | i
Cc1cc2nc3ccc(=[N+](C)C)cc-3sc2cc1N | . | -8.45* | . | . | i
Cc1nn(C(C)C(=O)NC(C)CCc2ccccc2)c(=O)c2cc3occc3n12 (stereo not drawn) | i | i | i | -7.6* | i
COc1cccc(CN(C)C(=O)c2cc(-c3ccc(F)cc3)nc3ccccc23)c1 | i | -8.12* | i | -15.2* | i
O=C(Nc1ccc2c(c1)OCO2)c1cnn2cccnc12 | i | i | i | i | i
O=C1c2cccc3c([N+](=O)[O-])ccc(c23)C(=O)N1c1ccccn1 | i | -7.78* | i | i | i
O=c1c2ccccc2nc2c3ccccc3c(NCc3cccnc3)nn12 | i | i | i | i | i
Cc1ccc(C(=O)C(C)OC(=O)Cn2[nH]c(=O)c3ccccc3c2=O)cc1C (stereo not drawn) | i | i | i | i | i
C/C(=N\NC(=S)NCCc1ccccc1)c1ccc(Cl)cc1Cl | i | -9.09* | i | i | i
Cc1c(-n2cc(C(=O)c3cc(F)ccc3O)cc(C#N)c2=O)c(=O)n(-c2ccccc2)n1C | 6.67* | i | i | i | i
C=CCNC(=S)NC(=O)c1csc([N+](=O)[O-])c1 | i | i | i | i | i

Screening data deposited in PubChem BioAssay by Johns Hopkins Ion Channel Center.
